Series [1] relates to Leishmania major. In words: Antileishmanial activity against Leishmania major promastigotes assessed as parasite growth inhibition measured after 72 hrs by MTT based ELISA reader analysis.
The subject of series [2] is Toxoplasma gondii. In words: Antiparasitic activity against Toxoplasma gondii RH tachyzoites infected in African green monkey Vero cells assessed as parasitic growth inhibition incubated for 72 hrs by inverted microscopic analysis. Type of series: functional, organism-based. The gist of the method: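 RH-strain tachyzoites grown on Vero host cells in RPMI 1640 with 10% FBS and exposed to a range of concentrations, with atovaquone as positive control. Infected cells counted under an inverted microscope; inhibition % = (1 − infected treated / infected control) × 100. IC50 from concentration–response curves at 72 h; means of at least three independent experiments.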

Series [3] in a line: Selectivity index, ratio of CC50 for cytotoxicity against African green monkey Vero cells to IC50 for antiparasitic activity against Toxoplasma gondii RH tachyzoites infected in African monkey Vero cells. It counts as toxicity, cell-based. Conditions: read-out: Ratio CC50/IC50. The essentials: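 SI = Vero CC50 (3-day MTT, 540 nm read) divided by T. gondii RH IC50 (Vero host cells, microscopic count of infected cells); both values from concentration–response curves at 72 h.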

In series [4] the target is Human immunodeficiency virus type 1 reverse transcriptase (Human immunodeficiency virus 1, UniProt Q72547). Put plainly: Inhibition of wild type HIV-1 reverse transcriptase RNase-associated RNase H activity using RNA/DNA template-primer as substrate. The gist of the method: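 RNase H activity of wild-type RT, run independently of RDDP, with RDS1759 as positive control. Assays in triplicate; IC50 reported ± error.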

In series [5] the test system is Leishmania major. In words: Antileishmanial activity against Leishmania major amastigotes infected in mouse macrophages assessed as parasite growth inhibition measured after 72 hrs by MTT based ELISA reader analysis. It counts as functional, organism-based. Conditions: Macrophage. The essentials:
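L. major promastigotes from a patient isolate; amastigotes from infected BALB/c mice, grown inside mouse macrophages. Viable parasites read by MTT absorbance at 570 nm.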

A short description of series [6]: Cytotoxicity against African green monkey Vero cells assessed as reduction in cell viability measured after 3 days by MTT assay. Type of series: toxicity, cell-based. Conditions: chlorocebus sabaeus, time 3 day. The gist of the method: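 Vero cells held 3 days with graded doses in RPMI 1640 with 5% FBS. Viability read by MTT colorimetry at 540 nm. CC50 from concentration–response curves against untreated controls; means of at least three independent experiments.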

As for `COc1ccc(C2C3=C(Nc4[nH]c(=O)[nH]c(=O)c42)c2ccccc2C3=O)cc1OC` (stereo not drawn), the IC50 was > 31 µM in series [1], 7.31 µM in series [2], 20.3 µM in series [4] and 6.94 µM in series [5]. In addition, the selectivity ratio in series [3] came to 1.1. Moreover, in series [6], the CC50 at 72 h was determined as 8.03 µM.
In the case of `COc1ccc(-c2c3c(nc4[nH]c(=O)[nH]c(=O)c24)-c2ccccc2C3=O)cc1OC`, the IC50 in series [1] was 29.4 µM; in series [2], 1.12 µM; in series [5] it was 6.73 µM. Also, in series [3], the selectivity ratio was 0.78. The half-maximal cytotoxic concentration (CC50) at 72 h in series [6] was 0.87 µM.
On to `COc1cc(C2C3=C(Nc4[nH]c(=O)[nH]c(=O)c42)c2ccccc2C3=O)cc(Br)c1OC` (stereo not drawn), for which the half-inhibitory concentration (IC50) was > 25.9 µM in series [1], 0.73 µM in series [2] and 16.4 µM in series [5]. In addition, the selectivity ratio in series [3] turned out to be 0.69. For the same molecule, in series [6], the CC50 at 72 h is 0.5 µM.
As to `COc1cc(-c2c3c(nc4[nH]c(=O)[nH]c(=O)c24)-c2ccccc2C3=O)cc(Br)c1OC`, the half-maximal inhibitory concentration (IC50) in series [1] stood at 26 µM; in series [2], 1.87 µM; in series [5], 16.2 µM. In addition, the selectivity ratio in series [3] is 1.24. Also, the cytotoxic concentration (CC50) at 72 h in series [6] was 2.31 µM.
On to `CCOC(=O)C(=O)CC(=O)/C=C/c1cccn1Cc1ccccc1Cl`, for which, in series [4], the IC50 turned out to be 8.7 µM.
For `COc1cc(C2C3=C(Nc4[nH]c(=O)[nH]c(=O)c42)c2ccccc2C3=O)cc(OC)c1OC` (stereo not drawn), the IC50 in series [1] was > 28.8 µM; in series [2] it was 2.77 µM; in series [4] it was 21.5 µM; in series [5], 21.2 µM. Moreover, the selectivity ratio in series [3] was 0.76. Further, the CC50 at 72 h in series [6] was determined as 2.1 µM.
On to `COc1cc(C2C3=C(Nc4[nH]c(=O)[nH]c(=O)c42)c2ccccc2C3=O)cc(I)c1OC` (stereo not drawn), for which the IC50 in series [1] was > 23.6 µM; in series [2] it was 0.47 µM; in series [5] it was 14 µM. Moreover, the selectivity ratio in series [3] was 0.89. In series [6], the 50% cytotoxic concentration (CC50) at 72 h was 0.42 µM.
In the same order, the values of `O=C1C2=C(Nc3[nH]c(=O)[nH]c(=O)c3C2c2cccc(Br)c2)c2ccccc21` (stereo not drawn) are 11.6 µM, 11.4 µM, 36.5 µM, 1.42 and 16.1 µM.
For `COc1cc(C2C3=C(Nc4[nH]c(=O)[nH]c(=O)c42)c2ccccc2C3=O)cc(OC)c1O` (stereo not drawn), the IC50 in series [1] is 31.7 µM; in series [2], 11 µM; in series [4] it was 17.1 µM; in series [5], 21.2 µM. The selectivity ratio in series [3] was determined as 0.55. The CC50 at 72 h in series [6] was 6.08 µM.
`COc1ccc(C2C3=C(Nc4[nH]c(=O)[nH]c(=O)c42)c2ccccc2C3=O)cc1F` (stereo not drawn): the IC50 in series [1] was found to be 7.16 µM; in series [2], 9.71 µM; in series [5] it was 16.9 µM. The selectivity ratio in series [3] was 0.74. The CC50 at 72 h in series [6] was 7.16 µM.
With `COc1cc(-c2c3c(nc4[nH]c(=O)[nH]c(=O)c24)-c2ccccc2C3=O)cc(OC)c1OC`, the IC50 in series [1] is > 29 µM; in series [2], 2.09 µM; in series [5], 5.8 µM. In series [3], the selectivity ratio was 0.97. Besides, the cytotoxic concentration (CC50) at 72 h in series [6] is 2.02 µM.
The like results for `COc1cc(C2C3=C(Nc4[nH]c(=O)[nH]c(=O)c42)c2ccccc2C3=O)cc(Cl)c1OC` (stereo not drawn) were, in that order, > 28.6 µM, 0.41 µM, 6.17 µM, 0.73 and 0.3 µM.
`O=C1C2=C(Nc3[nH]c(=O)[nH]c(=O)c3C2c2cccc(O)c2)c2ccccc21` (stereo not drawn): the IC50 in series [1] is > 34.8 µM; in series [2], 23.7 µM; in series [4] it was 93.4 µM; in series [5], 27 µM. Moreover, the selectivity ratio in series [3] was determined as 0.4. The CC50 at 72 h in series [6] was determined as 9.46 µM.
For the molecule `COc1ccc(C2C3=C(Nc4[nH]c(=O)[nH]c(=O)c42)c2ccccc2C3=O)cc1Br` (stereo not drawn), the figures for the 50% inhibitory concentration (IC50) in series [1], in series [2] and in series [5] were > 27.6 µM, 1.81 µM and 1.9 µM, respectively. Moreover, the selectivity ratio in series [3] turned out to be 0.96. In addition, in series [6], the cytotoxic concentration (CC50) at 72 h is 1.73 µM.
The like results for `COc1cc(-c2c3c(nc4[nH]c(=O)[nH]c(=O)c24)-c2ccccc2C3=O)cc(Cl)c1OC` were, in that order, 28.2 µM, 0.69 µM, 18.6 µM, 1.23 and 0.85 µM.
In the same order, the values of `COc1ccc(-c2c3c(nc4[nH]c(=O)[nH]c(=O)c24)-c2ccccc2C3=O)cc1F` are 6.68 µM, 9.25 µM, 15.7 µM, 0.44 and 4.11 µM.
As to `COc1ccc(C2C3=C(Nc4[nH]c(=O)[nH]c(=O)c42)c2ccccc2C3=O)cc1O` (stereo not drawn), the IC50 in series [1] is > 32.1 µM; in series [2], 11.4 µM; in series [4], > 100 µM; in series [5], 21.3 µM. For the same molecule, in series [3], the selectivity ratio turned out to be 0.79. In addition, the CC50 at 72 h in series [6] was 8.99 µM.
Regarding `COc1ccc(-c2c3c(nc4[nH]c(=O)[nH]c(=O)c24)-c2ccccc2C3=O)cc1Br`, the half-maximal inhibitory concentration (IC50) was 25.1 µM in series [1], 11.8 µM in series [2] and 35.8 µM in series [5]. In series [3], the selectivity ratio is 0.91. Further, the half-maximal cytotoxic concentration (CC50) at 72 h in series [6] came to 9.55 µM.
Regarding `COc1ccc(C2C3=C(Nc4[nH]c(=O)[nH]c(=O)c42)c2ccccc2C3=O)cc1C` (stereo not drawn), the 50% inhibitory concentration (IC50) in series [1] is > 32.3 µM; in series [2], 9.81 µM; in series [5], 22.2 µM. Besides, in series [3], the selectivity ratio turned out to be 0.3. Further, the CC50 at 72 h in series [6] was 2.89 µM.
Turning to `O=C1C2=C(Nc3[nH]c(=O)[nH]c(=O)c3C2c2ccc(O)c(O)c2)c2ccccc21` (stereo not drawn), the 50% inhibitory concentration (IC50) in series [1] is > 33.3 µM; in series [2], 9.99 µM; in series [4], 11.2 µM; in series [5], > 33.3 µM. In addition, the selectivity ratio in series [3] was 0.7. In addition, in series [6], the cytotoxic concentration (CC50) at 72 h is 7.03 µM.
Regarding `COc1cc(C2C3=C(Nc4[nH]c(=O)[nH]c(=O)c42)c2ccccc2C3=O)ccc1O` (stereo not drawn), the IC50 was 35.4 µM in series [1], 8.35 µM in series [2], > 100 µM in series [4] and 21.3 µM in series [5]. For the same molecule, the selectivity ratio in series [3] amounted to 0.74. Moreover, in series [6], the CC50 at 72 h worked out at 6.16 µM.
On to `O=C1C2=C(Nc3[nH]c(=O)[nH]c(=O)c3C2c2ccc(O)cc2)c2ccccc21` (stereo not drawn), for which the IC50 in series [1] was > 34.8 µM; in series [2], 20 µM; in series [4], > 100 µM; in series [5], 22 µM. Besides, the selectivity ratio in series [3] turned out to be 0.2. Besides, in series [6], the half-maximal cytotoxic concentration (CC50) at 72 h turned out to be 3.95 µM.
In the case of `COc1cc(-c2c3c(nc4[nH]c(=O)[nH]c(=O)c24)-c2ccccc2C3=O)cc(I)c1OC`, the figures for the IC50 in series [1], in series [2] and in series [5] were 23 µM, 2.47 µM and 15.4 µM, respectively. Also, the selectivity ratio in series [3] worked out at 0.9. Also, the half-maximal cytotoxic concentration (CC50) at 72 h in series [6] amounted to 2.22 µM.
In the case of `C[C@@H]1[C@H](O)[C@@H](C)/C=C/C=C/C=C/C=C/C=C/C=C/C=C/[C@H](O[C@@H]2O[C@H](C)[C@@H](O)[C@H](N)[C@@H]2O)C[C@@H]2O[C@](O)(C[C@@H](O)C[C@@H](O)[C@H](O)CC[C@@H](O)C[C@@H](O)CC(=O)O[C@H]1C)C[C@H](O)[C@H]2C(=O)O` [AMPHOTERICIN B], in series [1], the IC50 was 0.83 µM.
`O=C1C(O)=C([C@H]2CC[C@H](c3ccc(Cl)cc3)CC2)C(=O)c2ccccc21` [ATOVAQUONE]: the IC50 in series [2] came to 0.07 µM. The selectivity ratio in series [3] is 136. In addition, the CC50 at 72 h in series [6] stood at 9.5 µM.

A word on the IC50: it is the concentration that inhibits the measured activity by half. As usually defined, the CC50 is the concentration at which the toxic effect on the cells reaches its halfway point.
